# Experimental data as given in ChEMBL document CHEMBL3399927, “Identification of novel inhibitors of Aurora A with a 3-(pyrrolopyridin-2-yl)indazole scaffold” (Bioorg Med Chem, 2015).
# Tests used:
# [1] = Antiproliferative activity against human HL60 cells after 72 hrs by MTT assay; format: functional, cell-based; settings: HL-60, 72 h
# Summary of the method: (§1)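 Cells grown in RPMI-1640 with heat-inactivated 10% FBS, penicillin 100 units/mL and streptomycin 100 μg/mL, at 37 °C under 20% O2, 5% CO2. Compounds dissolved in DMSO at 10.0 mg/mL (stock), then diluted. Cells were plated for 24 h, exposed to a range of concentrations for 72 h, and viability was read by MTT. IC50 is 50% absorbance inhibition versus control cells; means of three experiments.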
# [2] = tested on: KB; assay: Antiproliferative activity against human KB cells after 72 hrs by MTT assay; format: functional, cell-based; summary of the method: as §1
# [3] = Antiproliferative activity against human HCT116 cells after 72 hrs by MTT assay; format: functional, cell-based; settings: HCT-116, 72 h; summary of the method: as §1
# [4] = tested on: A549; assay: Antiproliferative activity against human A549 cells after 72 hrs by MTT assay; format: functional, cell-based; settings: A549, 72 h
# [5] = Antiproliferative activity against human SMMC7721 cells after 72 hrs by MTT assay; format: functional, cell-based; settings: SMMC-7721, 72 h; summary of the method: as §1
# [6] = target: T1, Aurora kinase A (Homo sapiens) (UniProt O14965); assay: Inhibition of human full length Aurora A at 1 ug/ml by Z'-LYTE assay
# T1 sequence (whole entry): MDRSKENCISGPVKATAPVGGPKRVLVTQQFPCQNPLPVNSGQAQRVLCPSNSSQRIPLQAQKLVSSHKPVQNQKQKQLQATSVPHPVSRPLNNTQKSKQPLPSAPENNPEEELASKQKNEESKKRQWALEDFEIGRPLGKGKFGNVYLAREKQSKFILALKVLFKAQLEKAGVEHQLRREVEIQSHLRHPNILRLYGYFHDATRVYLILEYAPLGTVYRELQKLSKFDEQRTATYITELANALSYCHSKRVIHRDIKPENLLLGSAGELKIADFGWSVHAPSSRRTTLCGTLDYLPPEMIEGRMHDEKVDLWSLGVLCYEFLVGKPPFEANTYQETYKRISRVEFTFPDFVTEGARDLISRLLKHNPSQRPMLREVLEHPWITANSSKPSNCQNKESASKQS
# [7] = target: Glycogen synthase kinase-3 beta (Homo sapiens) (UniProt P49841); assay: Inhibition of GSK3beta (unknown origin) at 1 ug/ml relative to control
# [8] = target: Serine/threonine-protein kinase B-raf (Homo sapiens) (UniProt P15056); assay: Inhibition of BRAF (unknown origin) at 1 ug/ml relative to control
# [9] = target: Cyclin-dependent kinase 2 (Homo sapiens) (UniProt P24941); assay: Inhibition of CDK2 (unknown origin) at 1 ug/ml relative to control
# [10] = target: T2, Aurora kinase A (Homo sapiens, UniProt O14965); assay: Inhibition of human full length Aurora A by Z'-LYTE assay
# T2 sequence (O14965 whole entry): T1 sequence (whole entry)
# [11] = target: Dual specificity mitogen-activated protein kinase kinase 1 (Homo sapiens) (UniProt Q02750); assay: Inhibition of MEK1 (unknown origin) at 1 ug/ml relative to control
# [12] = target: T3, Inhibitor of nuclear factor kappa-B kinase subunit beta (Homo sapiens) (UniProt O14920); assay: Inhibition of IKKbeta (unknown origin) at 1 ug/ml relative to control
# T3 sequence (whole entry): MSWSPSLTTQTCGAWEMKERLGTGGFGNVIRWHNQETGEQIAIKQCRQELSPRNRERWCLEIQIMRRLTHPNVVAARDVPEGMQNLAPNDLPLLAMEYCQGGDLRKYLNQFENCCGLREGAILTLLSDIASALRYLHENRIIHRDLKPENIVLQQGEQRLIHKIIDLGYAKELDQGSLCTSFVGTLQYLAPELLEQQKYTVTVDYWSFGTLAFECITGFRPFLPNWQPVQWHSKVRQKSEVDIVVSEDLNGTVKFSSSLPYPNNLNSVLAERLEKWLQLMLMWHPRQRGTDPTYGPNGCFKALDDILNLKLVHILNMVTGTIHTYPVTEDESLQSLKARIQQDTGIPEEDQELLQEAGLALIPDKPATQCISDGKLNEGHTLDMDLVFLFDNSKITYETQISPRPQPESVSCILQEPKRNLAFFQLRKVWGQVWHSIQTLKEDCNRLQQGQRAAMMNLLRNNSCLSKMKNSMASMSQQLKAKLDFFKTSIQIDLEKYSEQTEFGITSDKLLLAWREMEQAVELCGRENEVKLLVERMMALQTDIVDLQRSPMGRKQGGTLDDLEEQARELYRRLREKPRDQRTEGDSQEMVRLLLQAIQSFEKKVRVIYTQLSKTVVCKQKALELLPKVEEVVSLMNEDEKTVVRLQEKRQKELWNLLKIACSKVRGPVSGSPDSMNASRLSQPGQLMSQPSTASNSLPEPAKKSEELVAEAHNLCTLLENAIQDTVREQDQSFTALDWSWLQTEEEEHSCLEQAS
# [13] = target: T4, Serine/threonine-protein kinase Chk1 (Homo sapiens) (UniProt O14757); assay: Inhibition of CHK1 (unknown origin) at 1 ug/ml relative to control
# T4 sequence (whole entry): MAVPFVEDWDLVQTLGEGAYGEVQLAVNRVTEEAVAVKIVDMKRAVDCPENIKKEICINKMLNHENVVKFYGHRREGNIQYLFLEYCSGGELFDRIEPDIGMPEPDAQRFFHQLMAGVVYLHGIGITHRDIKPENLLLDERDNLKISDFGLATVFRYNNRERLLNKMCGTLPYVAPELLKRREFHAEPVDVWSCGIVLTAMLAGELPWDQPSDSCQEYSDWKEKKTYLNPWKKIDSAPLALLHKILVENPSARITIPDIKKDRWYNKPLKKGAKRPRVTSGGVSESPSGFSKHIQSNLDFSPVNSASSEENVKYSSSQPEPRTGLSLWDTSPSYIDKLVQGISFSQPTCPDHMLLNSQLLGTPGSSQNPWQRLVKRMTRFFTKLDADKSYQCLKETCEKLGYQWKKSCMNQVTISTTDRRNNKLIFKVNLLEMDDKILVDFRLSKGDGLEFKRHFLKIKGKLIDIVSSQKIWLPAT
# Summary of the method: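 Fixed-concentration screen at 1 µg/mL using the luminescent ADP-Glo assay.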
# [14] = target: Protein kinase C (PKC) (Homo sapiens) (UniProt O94806+P41743+P17252+P05129+Q05655+P05771+Q05513+Q02156+P24723+Q15139+Q04759); assay: Inhibition of PKC (unknown origin) at 1 ug/ml relative to control
# Summary of the method: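 Fixed-concentration screen at 1 µg/mL with a Z'-LYTE kinase assay kit.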
# [15] = Apparent permeability across apical to basolateral side in MDCK cells by HPLC; format: ADME, cell-based, Canis lupus familiaris; settings: dog
# Dual specificity mitogen-activated protein kinase kinase 1 (Homo sapiens), sequence (Q02750 whole entry): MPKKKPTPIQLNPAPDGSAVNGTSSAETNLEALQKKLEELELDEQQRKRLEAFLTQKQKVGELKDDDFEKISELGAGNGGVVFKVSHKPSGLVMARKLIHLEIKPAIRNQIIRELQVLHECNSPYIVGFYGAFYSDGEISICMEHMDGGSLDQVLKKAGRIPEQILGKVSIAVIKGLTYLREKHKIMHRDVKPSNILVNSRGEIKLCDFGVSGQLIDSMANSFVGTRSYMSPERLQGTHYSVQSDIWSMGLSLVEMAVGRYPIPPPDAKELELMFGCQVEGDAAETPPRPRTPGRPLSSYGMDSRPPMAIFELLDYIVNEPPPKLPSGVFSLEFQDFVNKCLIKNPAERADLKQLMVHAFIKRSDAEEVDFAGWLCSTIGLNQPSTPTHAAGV
# Serine/threonine-protein kinase B-raf (Homo sapiens), sequence (P15056 whole entry): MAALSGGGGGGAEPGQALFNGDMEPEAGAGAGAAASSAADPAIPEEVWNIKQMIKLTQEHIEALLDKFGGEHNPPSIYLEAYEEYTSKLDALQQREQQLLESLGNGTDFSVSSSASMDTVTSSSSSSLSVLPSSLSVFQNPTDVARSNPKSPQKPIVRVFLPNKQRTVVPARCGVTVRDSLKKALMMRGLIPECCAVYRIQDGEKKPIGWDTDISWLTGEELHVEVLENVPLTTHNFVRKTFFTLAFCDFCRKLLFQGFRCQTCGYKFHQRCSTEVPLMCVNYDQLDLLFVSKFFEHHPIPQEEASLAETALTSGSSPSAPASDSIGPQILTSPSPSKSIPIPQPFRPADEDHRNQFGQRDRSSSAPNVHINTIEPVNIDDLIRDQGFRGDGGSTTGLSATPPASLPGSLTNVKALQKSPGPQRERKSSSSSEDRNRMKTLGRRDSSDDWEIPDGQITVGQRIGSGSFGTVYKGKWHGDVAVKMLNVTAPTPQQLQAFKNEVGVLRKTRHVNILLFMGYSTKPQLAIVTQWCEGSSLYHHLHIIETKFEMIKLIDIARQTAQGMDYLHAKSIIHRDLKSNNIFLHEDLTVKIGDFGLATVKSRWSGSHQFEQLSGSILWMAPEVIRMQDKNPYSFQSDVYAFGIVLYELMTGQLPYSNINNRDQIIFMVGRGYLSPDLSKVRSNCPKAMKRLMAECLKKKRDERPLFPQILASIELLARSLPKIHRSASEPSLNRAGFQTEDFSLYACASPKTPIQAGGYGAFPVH
# Glycogen synthase kinase-3 beta (Homo sapiens), sequence (P49841 whole entry, looked up): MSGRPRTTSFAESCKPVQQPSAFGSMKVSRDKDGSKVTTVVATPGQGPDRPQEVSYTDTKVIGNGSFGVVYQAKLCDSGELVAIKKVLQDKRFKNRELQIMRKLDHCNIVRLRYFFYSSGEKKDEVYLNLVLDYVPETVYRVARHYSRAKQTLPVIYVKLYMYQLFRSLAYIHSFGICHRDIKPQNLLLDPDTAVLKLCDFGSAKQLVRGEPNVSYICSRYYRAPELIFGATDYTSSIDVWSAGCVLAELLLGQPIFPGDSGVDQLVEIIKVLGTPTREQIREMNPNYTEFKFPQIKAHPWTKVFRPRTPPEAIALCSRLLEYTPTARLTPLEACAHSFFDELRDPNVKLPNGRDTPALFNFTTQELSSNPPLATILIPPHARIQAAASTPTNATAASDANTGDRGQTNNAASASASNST
Compound,IC50 [2] [µM],IC50 [4] [µM],inhibition [6] [%],inhibition [7] [%],inhibition [8] [%],inhibition [9] [%],IC50 [10] [µM],inhibition [11] [%],inhibition [12] [%],inhibition [13] [%],inhibition [14] [%],Papp A→B [15] [×10⁻⁶ cm/s],IC50 [1] [µM],IC50 [3] [µM],IC50 [5] [µM]
CN(C(=O)c1ccc([N+](=O)[O-])cc1)c1ccc2[nH]c(-c3n[nH]c4ccccc34)cc2n1,20.2,34.5,,,,,,,,,,,6.8,19.9,18.4
COc1ccc(S(=O)(=O)N(C)c2ccc3[nH]c(-c4n[nH]c5ccccc45)cc3n2)cc1OC,10.1,> 50,,,,,,,,,,,6.32,16.7,26.6
COc1ccc(NC(=O)N(C)c2ccc3[nH]c(-c4n[nH]c5ccccc45)cc3n2)cc1,,,,,,,,,,,,,0.0079,0.063,
CN(C(=O)C(C)(C)C)c1ccc2[nH]c(-c3n[nH]c4ccccc34)cc2n1,8.39,24.4,,,,,,,,,,,4.99,18,22.2
Cc1ccc(S(=O)(=O)N(C)c2ccc3[nH]c(-c4n[nH]c5ccccc45)cc3n2)cc1,9.5,27.1,,,,,,,,,,,3.03,13.3,16.3
CN(C(=O)CCc1ccccc1)c1ccc2[nH]c(-c3n[nH]c4ccccc34)cc2n1,7.38,18.1,,,,,,,,,,,4.73,11.2,20.9
CC(=O)N(C)c1ccc2[nH]c(-c3n[nH]c4ccccc34)cc2n1,10.3,> 50,,,,,,,,,,,5.11,14.8,23.4
CCC(=O)N(C)c1ccc2[nH]c(-c3n[nH]c4ccccc34)cc2n1,9.3,15.7,,,,,,,,,,,6.13,10.8,33.5
CN(c1ccc2[nH]c(-c3n[nH]c4ccccc34)cc2n1)S(=O)(=O)c1ccc(Cl)cc1,8.35,18.2,,,,,,,,,,,0.77,5.98,12.7
CN(C(=O)c1ccccc1)c1ccc2[nH]c(-c3n[nH]c4cc(C#N)ccc34)cc2n1,20.9,32.8,,,,,,,,,,,6.43,24,> 50
COc1ccc(C(=O)N(C)c2ccc3[nH]c(-c4n[nH]c5ccccc45)cc3n2)cc1,12.9,14.6,,,,,,,,,,,3.32,29.5,23.7
COc1cccc(C(=O)N(C)c2ccc3[nH]c(-c4n[nH]c5ccccc45)cc3n2)c1,9.01,14.9,,,,,,,,,,,1.42,14.2,22
COc1ccc(S(=O)(=O)N(C)c2ccc3[nH]c(-c4n[nH]c5ccccc45)cc3n2)cc1,22.1,24.2,,,,,,,,,,,4.34,22.4,13
CN(C(=O)c1ccco1)c1ccc2[nH]c(-c3n[nH]c4ccccc34)cc2n1,19.4,15.5,,,,,,,,,,,4.54,30,28.2
COc1ccc(S(=O)(=O)N(C)c2ccc3[nH]c(-c4n[nH]c5ccccc45)cc3n2)c(OC)c1,10.2,25.9,,,,,,,,,,,5.18,21.8,10.8
CN(C(=O)c1ccccc1)c1ccc2[nH]c(-c3n[nH]c4ccccc34)cc2n1,8.58,13.8,95.8,18.6,11.7,28.2,0.032,3.85,8.06,8.3,5.4,2.07,4.85,10.6,12.5

# The next lines start with results.
IC50 [2] [µM],IC50 [4] [µM],inhibition [6] [%],inhibition [7] [%],inhibition [8] [%],inhibition [9] [%],IC50 [10] [µM],inhibition [11] [%],inhibition [12] [%],inhibition [13] [%],inhibition [14] [%],Papp A→B [15] [×10⁻⁶ cm/s],Compound,IC50 [1] [µM],IC50 [3] [µM],IC50 [5] [µM]
1.78,4.25,,,,,,,,,,,CN(C(=O)c1ccc(Br)cc1)c1ccc2[nH]c(-c3n[nH]c4ccccc34)cc2n1,1.08,6.11,3.46
5.87,20.1,,,,,,,,,,,CN(c1ccc2[nH]c(-c3n[nH]c4ccccc34)cc2n1)S(=O)(=O)c1cccc([N+](=O)[O-])c1,3.66,13.6,5.07
7.22,9.65,,,,,,,,,,,CN(C(=O)c1ccc(F)cc1)c1ccc2[nH]c(-c3n[nH]c4ccccc34)cc2n1,1.21,9.27,9.15
0.015,,,,,,,,,,,,CC(=O)O[C@H]1C(=O)[C@@]2(C)[C@H]([C@H](OC(=O)c3ccccc3)[C@]3(O)C[C@H](OC(=O)[C@H](O)[C@@H](NC(=O)c4ccccc4)c4ccccc4)C(C)=C1C3(C)C)[C@]1(OC(C)=O)CO[C@@H]1C[C@@H]2O [PACLITAXEL],0.0017,0.0049,0.12
5.59,9.59,,,,,,,,,,,CN(C(=O)c1ccccc1)c1ccc2[nH]c(-c3n[nH]c4cc(Cl)ccc34)cc2n1,5.62,13.1,11.3
2.4,14,,,,,,,,,,,CN(c1ccc2[nH]c(-c3n[nH]c4ccccc34)cc2n1)S(=O)(=O)c1ccccc1,3.7,6.74,12
0.63,2.22,95,27.8,14.4,35.5,0.046,1.98,0.94,1,10.6,3.95,CN(C(=O)c1ccc(Cl)cc1)c1ccc2[nH]c(-c3n[nH]c4ccccc34)cc2n1,0.45,3,2.42
7.15,19.7,,,,,,,,,,,CN(c1ccc2[nH]c(-c3n[nH]c4ccccc34)cc2n1)S(=O)(=O)c1ccc(Br)cc1,6.24,9.85,11.5
4.38,19.4,,,,,,,,,,,COc1ccc(OC)c(S(=O)(=O)N(C)c2ccc3[nH]c(-c4n[nH]c5ccccc45)cc3n2)c1,0.84,8.4,4.28
1.33,8,,,,,,,,,,,CN(c1ccc2[nH]c(-c3n[nH]c4ccccc34)cc2n1)S(=O)(=O)c1ccc(OC(F)(F)F)cc1,1.17,6.04,7.16
